From ChEMBL document CHEMBL4017549, “Structural Basis of Inhibition of ERα-Coactivator Interaction by High-Affinity N-Terminus Isoaspartic Acid Tethered Helical Peptides” (J Med Chem, 2017)
pIC50, pKd: −log10 of the molar value. Active and inactive are the calls of the source. The calls are words filed in the database; no cut-off is given here. Peptide text beside a SMILES is read from it. * marks the point of attachment. FITC = O=C1OC2(c3ccc(O)cc3Oc3cc(O)ccc32)c2ccc(NC(=S)*)cc21; βAla = NCCC(=O)O

Experiments:
MCF7 [1] = test: Cytotoxicity against human MCF7 cells assessed as cell viability up to 100 uM after 24 hrs by MTT assay; assay type: functional, cell-based
Procedure, shortened: (§1)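 MTT read-out. 5000−10000 cells/well seeded overnight in their own medium: MCF7 and MCF10A in DMEM with phenol red, 10% FBS, 37 °C, 5% CO2; T47D in RPMI1640 with insulin and 10% FBS; MDA-MB-231 in L-15, 10% FBS, no CO2. Serial peptide dilutions or DMSO for 20 h at 37 °C, then MTT 4 h more; formazan in DMSO, A570.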

MCF7 [2] = test: Cytotoxicity against human MCF7 cells assessed as reduction in cell viability at 1 uM after 24 hrs by MTT assay relative to control; assay type: cell-based; details: mcf7, 24 h
MCF7 [3] = test: Cytotoxicity against human MCF7 cells assessed as reduction in cell viability at 5 uM after 24 hrs by MTT assay relative to control; assay type: cell-based; details: mcf7, 24 h
Estrogen receptor = target: T1, Estrogen receptor (Homo sapiens, UniProt P03372); test: Binding affinity to recombinant human GFP-fused ERalpha LBD (301 to 553 residues) expressed in Escherichia coli BL21(DE3) after 40 mins in presence of 17beta-estradiol by fluorescence polarization assay
T1 sequence (P03372 whole entry): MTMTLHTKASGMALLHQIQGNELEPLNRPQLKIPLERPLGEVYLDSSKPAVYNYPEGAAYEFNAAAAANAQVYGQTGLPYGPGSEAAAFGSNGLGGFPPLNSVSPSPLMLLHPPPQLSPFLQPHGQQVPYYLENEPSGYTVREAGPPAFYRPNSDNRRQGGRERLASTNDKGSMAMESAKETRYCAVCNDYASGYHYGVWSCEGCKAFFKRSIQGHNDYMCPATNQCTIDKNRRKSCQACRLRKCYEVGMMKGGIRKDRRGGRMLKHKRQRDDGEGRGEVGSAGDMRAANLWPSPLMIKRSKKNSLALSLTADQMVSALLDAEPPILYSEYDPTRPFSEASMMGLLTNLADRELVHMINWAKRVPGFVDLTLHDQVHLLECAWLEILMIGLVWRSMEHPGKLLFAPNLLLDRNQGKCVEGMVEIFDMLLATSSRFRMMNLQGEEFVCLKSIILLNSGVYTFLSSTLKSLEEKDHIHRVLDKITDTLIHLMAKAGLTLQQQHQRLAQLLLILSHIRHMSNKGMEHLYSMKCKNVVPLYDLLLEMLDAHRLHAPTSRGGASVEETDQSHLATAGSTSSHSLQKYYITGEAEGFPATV

Estrogen receptor beta = Estrogen receptor beta (Homo sapiens, UniProt Q92731); test: Binding affinity to recombinant human GFP-fused ERbeta LBD (259 to 498 residues) expressed in Escherichia coli BL21(DE3) after 40 mins in presence of 17beta-estradiol by fluorescence polarization assay
Estrogen receptor beta, sequence (Q92731 whole entry, the tested form may be a part): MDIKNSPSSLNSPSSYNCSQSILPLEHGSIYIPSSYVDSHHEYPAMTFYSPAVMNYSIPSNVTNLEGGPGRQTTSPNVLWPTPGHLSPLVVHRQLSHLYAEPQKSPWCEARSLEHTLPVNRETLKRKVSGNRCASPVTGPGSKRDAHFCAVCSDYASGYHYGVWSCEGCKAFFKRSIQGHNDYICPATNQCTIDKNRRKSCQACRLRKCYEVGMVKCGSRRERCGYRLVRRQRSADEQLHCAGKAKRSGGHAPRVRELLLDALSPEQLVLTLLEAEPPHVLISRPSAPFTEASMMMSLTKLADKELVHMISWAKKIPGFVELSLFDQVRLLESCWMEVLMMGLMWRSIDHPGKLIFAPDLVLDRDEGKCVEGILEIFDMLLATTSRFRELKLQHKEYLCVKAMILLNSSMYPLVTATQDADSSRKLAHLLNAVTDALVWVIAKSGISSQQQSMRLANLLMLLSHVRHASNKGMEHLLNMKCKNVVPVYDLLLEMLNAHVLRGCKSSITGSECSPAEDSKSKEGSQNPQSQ
Procedure, shortened: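 FITC-labelled peptide at 10 nM final, titrated with increasing purified LBD (ERβ LBD carrying C334S, C369S, C481S) in 20 mM Tris-HCl pH 8.0, 150 mM NaCl, 5% glycerol, 1 mM TCEP with 10 μM 17β-estradiol. Incubated 40 min in the dark, polarization read at 298 K (ex 480/em 535 nm). KD from nonlinear regression of polarization versus protein concentration.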

Progesterone receptor = target: T2, Progesterone receptor (Homo sapiens, UniProt P06401); test: Binding affinity to recombinant human GST-tagged PGR LBD (678 to 933 residues) expressed in Escherichia coli BL21 star(DE3) after 40 mins in presence of progesterone by fluorescence polarization assay
T2 sequence (P06401 whole entry): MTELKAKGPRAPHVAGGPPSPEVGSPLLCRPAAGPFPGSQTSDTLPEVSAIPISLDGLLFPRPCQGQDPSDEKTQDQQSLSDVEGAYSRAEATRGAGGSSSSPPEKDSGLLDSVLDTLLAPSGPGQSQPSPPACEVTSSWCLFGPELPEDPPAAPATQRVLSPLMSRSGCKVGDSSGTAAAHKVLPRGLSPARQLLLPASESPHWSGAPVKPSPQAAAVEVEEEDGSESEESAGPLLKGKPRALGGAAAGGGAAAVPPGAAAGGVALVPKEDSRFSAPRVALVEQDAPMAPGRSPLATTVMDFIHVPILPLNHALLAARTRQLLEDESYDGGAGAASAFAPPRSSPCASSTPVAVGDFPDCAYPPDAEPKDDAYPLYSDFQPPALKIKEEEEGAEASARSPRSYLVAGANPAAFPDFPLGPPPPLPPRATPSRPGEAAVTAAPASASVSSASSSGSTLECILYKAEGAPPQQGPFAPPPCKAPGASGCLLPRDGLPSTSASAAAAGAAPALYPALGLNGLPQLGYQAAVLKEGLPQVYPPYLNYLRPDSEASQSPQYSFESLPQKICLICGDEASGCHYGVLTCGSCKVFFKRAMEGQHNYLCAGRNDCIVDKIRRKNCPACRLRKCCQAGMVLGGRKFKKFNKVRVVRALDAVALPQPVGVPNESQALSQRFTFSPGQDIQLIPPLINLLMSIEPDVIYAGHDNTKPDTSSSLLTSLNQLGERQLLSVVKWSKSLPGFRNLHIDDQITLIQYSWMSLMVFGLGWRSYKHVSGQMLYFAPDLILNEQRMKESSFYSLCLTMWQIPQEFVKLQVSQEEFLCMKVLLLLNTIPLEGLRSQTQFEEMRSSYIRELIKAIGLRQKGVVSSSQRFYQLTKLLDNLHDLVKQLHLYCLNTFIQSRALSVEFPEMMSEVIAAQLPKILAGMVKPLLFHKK
Procedure, shortened: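 FITC-labelled peptide at 10 nM final with increasing GST-PgR LBD in 20 mM Tris-HCl pH 8.0, 150 mM NaCl, 5% glycerol, 1 mM TCEP plus 10 μM progesterone. 40 min dark incubation, polarization at 298 K (ex 480/em 535 nm). KD by nonlinear regression against protein concentration.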

Vitamin D3 receptor = target: T3, Vitamin D3 receptor (Homo sapiens, UniProt P11473); test: Binding affinity to recombinant human GST-tagged VDR LBD (156 to 453 residues) expressed in Echerichia coli BL21 star (DE3) after 40 mins in presence of vitamin D3 by fluorescence polarization assay
T3 sequence (P11473 whole entry): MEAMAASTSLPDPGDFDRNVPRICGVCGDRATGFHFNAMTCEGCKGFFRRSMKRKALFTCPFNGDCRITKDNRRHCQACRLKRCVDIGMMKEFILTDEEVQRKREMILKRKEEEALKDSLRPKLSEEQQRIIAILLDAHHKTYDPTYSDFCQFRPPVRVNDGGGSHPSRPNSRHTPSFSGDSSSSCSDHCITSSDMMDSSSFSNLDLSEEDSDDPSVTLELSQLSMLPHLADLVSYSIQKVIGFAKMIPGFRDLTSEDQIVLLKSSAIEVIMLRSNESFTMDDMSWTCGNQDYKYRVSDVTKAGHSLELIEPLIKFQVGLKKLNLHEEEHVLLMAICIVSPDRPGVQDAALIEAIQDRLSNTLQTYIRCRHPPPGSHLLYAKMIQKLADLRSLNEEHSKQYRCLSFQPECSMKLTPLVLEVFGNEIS
Procedure, shortened: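 GST-VDR LBD titrated into 10 nM final FITC-labelled peptide in 20 mM Tris-HCl pH 8.0, 150 mM NaCl, 5% glycerol, 1 mM TCEP containing 10 μM vitamin D3. 40 min dark incubation, polarization at 298 K (ex 480/em 535 nm). KD by nonlinear regression.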

Homo sapiens [4] = organism: Homo sapiens; test: Selectivity ratio of Kd for recombinant human ERbeta LBD (259 to 498 residues) to Kd for recombinant human ERalpha LBD (301 to 553 residues)
Procedure, shortened: (§2)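 Ratio of KD values, each from fluorescence polarization of 10 nM FITC-peptide titrated with the respective LBD after 40 min in the dark at 298 K, with the matching ligand in buffer (10 μM 17β-estradiol, progesterone or vitamin D3).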

Homo sapiens [5] = organism: Homo sapiens; test: Selectivity ratio of Kd for recombinant human GST-tagged PGR LBD ([…] residues) to Kd for recombinant human ERalpha LBD (301 to 553 residues); procedure, shortened: as §2
Homo sapiens [6] = organism: Homo sapiens; test: Selectivity ratio of Kd for recombinant human GST-tagged VDR LBD (156 to 453 residues) to Kd for recombinant human ERalpha LBD (301 to 553 residues); procedure, shortened: as §2
[7] = Drug uptake in human MCF7 cells assessed per million cells at 5 uM after 3 hrs by FACS analysis; assay type: ADME, cell-based; details: mcf7, 3 h
Procedure, shortened: (§3)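 Adherent cells seeded overnight, then exposed to 5 μM FITC-labelled peptide or DMSO in FBS-free medium, 3 h, 37 °C. After PBS washes (three), about 10000 cells per sample analysed by flow cytometry; mean cellular fluorescence intensity calculated. More than two independent experiments, SEM.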

[8] = Drug uptake in human U2OS cells assessed per million cells at 5 uM after 3 hrs by FACS analysis; assay type: ADME, cell-based; procedure, shortened: as §3
[9] = target: T4, Estrogen receptor (Homo sapiens) (UniProt P03372); test: Binding affinity to recombinant human GFP-fused ERalpha LBD (301 to 553 residues) expressed in Escherichia coli BL21(DE3) in presence of ERalpha inhibitor 4-hydroxytamoxifen by ITC
T4 sequence (whole entry): T1 sequence (P03372 whole entry)
Procedure, shortened: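 ITC at 25 °C. 50 μM peptide injected in 2 μL steps into 5 μM ERα LBD in 50 mM Tris pH 8.0, 150 mM NaCl, 1 mM TCEP containing 0.1 mM 4-hydroxytamoxifen instead of estradiol. Isotherm fitted.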

[10] = target: T4, Estrogen receptor (Homo sapiens); test: Binding affinity to recombinant human GFP-fused ERalpha LBD (301 to 553 residues) expressed in Escherichia coli BL21(DE3) in presence of 17beta-estradiol by ITC
Procedure, shortened: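 ITC at 25 °C. 2 μL injections of 50 μM peptide into 5 μM ERα LBD in 50 mM Tris pH 8.0, 150 mM NaCl, 1 mM TCEP, 0.1 mM 17β-estradiol. Binding isotherm fitted for affinity.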

[11] = Drug uptake in human MCF7 cells at 5 uM after 3 hrs in presence of 10 nM E2 by DAPI-staining based confocal laser scanning microscopic analysis; details: mcf7, 3 h
MCF7 [12] = test: Cytotoxicity against human MCF7 cells assessed as cell viability at 20 uM after 24 hrs by MTT assay; assay type: functional; details: MCF7, 24 h, read-out: Activity
MCF7 [13] = test: Cytotoxicity against human MCF7 cells assessed as reduction in cell viability after 24 hrs by MTT assay; assay type: functional, cell-based; procedure, shortened: as §1
T47D = test: Cytotoxicity against human T47D cells assessed as reduction in cell viability up to 40 uM after 24 hrs by MTT assay; assay type: functional, cell-based; procedure, shortened: as §1
MCF-10A = test: Cytotoxicity against human MCF10A cells assessed as reduction in cell viability up to 40 uM after 24 hrs by MTT assay; assay type: cell-based; procedure, shortened: as §1
MDA-MB-231 = test: Cytotoxicity against human MDA-MB-231 cells assessed as reduction in cell viability up to 40 uM after 24 hrs by MTT assay; assay type: functional, cell-based; procedure, shortened: as §1
[14] = target: T4, Estrogen receptor (Homo sapiens); test: Inhibition of ERalpha in human MCF7 cells assessed as downregulation of 17beta-estradiol-mediated pS2 mRNA expression at 5 uM preincubated for 4 hrs followed by 17beta-estradiol addition measured after 16 hrs by quantitative RT-PCR analysis; assay type: cell-based
Procedure, shortened: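 MCF-7 cells hormone-depleted 72 h in phenol red-free DMEM with 5% charcoal-treated serum, given peptides or DMSO for 4 h, then 100 nM 17β-estradiol or DMSO for 16 h. pS2 mRNA measured by quantitative RT-PCR, normalized to β-actin. Three independent experiments, mean ± SEM.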

[15] = target: T4, Estrogen receptor (Homo sapiens); test: (§4) Inhibition of recombinant human GFP-fused ERalpha LBD (301 to 553 residues) expressed in human […] cells assessed as downregulation of 17beta-estradiol-induced transcription at 5 uM preincubated for 4 hrs followed by E2 addition measured after 20 hrs by dual luciferase reporter gene assay; assay type: cell-based
Procedure, shortened: (§5)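 U2OS cells in phenol red-free DMEM with 10% charcoal-stripped FBS, transfected 4 h with pEGFP-C1-ERα, 3XERE firefly luciferase reporter and pRL-TK Renilla plasmids. Peptides for 4 h, then 10 nM E2 or DMSO for 20 h. Lysates read by dual-luciferase; firefly normalized to Renilla, then to DMSO-treated control. SEM from more than two independent experiments.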

[16] = target: T4, Estrogen receptor (Homo sapiens); test: as §4, with “20 hrs in presence of tamoxifen by dual” for “20 hrs by dual”; assay type: cell-based; procedure, shortened: as §5

CC/C(=C(\c1ccccc1)c1ccc(OCCN(C)C)cc1)c1ccccc1 [TAMOXIFEN]
Activity (MCF7 [1]): Active
Activity (MCF7 [2]): < 20%
Activity (MCF7 [3]): < 20%

CC[C@H](C)[C@H](NC(=O)[C@H](CCCCN)NC(=O)[C@H](Cc1cnc[nH]1)NC(=O)CCNC(=S)Nc1ccc2c(c1)C(=O)OC21c2ccc(O)cc2Oc2cc(O)ccc21)C(=O)N[C@@H](CC(C)C)C(=O)N[C@@H](Cc1cnc[nH]1)C(=O)N[C@@H](CCCNC(=N)N)C(=O)N[C@@H](CC(C)C)C(=O)N[C@@H](CC(C)C)C(=O)N[C@@H](CCC(N)=O)C(N)=O ({FITC-βAla}-HKILHRLLQ-NH2)
pKd (Estrogen receptor): 6.93
pKd (Estrogen receptor beta): 6.67
pKd (Progesterone receptor): 7.09
pKd (Vitamin D3 receptor): 6.85
Selectivity ratio (Homo sapiens [4]): 1.8
Selectivity ratio (Homo sapiens [5]): 0.7
Selectivity ratio (Homo sapiens [6]): 1.2
Drug uptake [7]: Active
Drug uptake [8]: Active
Activity [9]: inactive
Activity [10]: Active
Drug uptake [11]: Not Active

CC[C@H](C)[C@@H]1NC(=O)C[C@H](NC(=O)[C@H](CCCNC(=N)N)NC(=O)CCNC(=O)[C@H](Cc2c[nH]c3ccccc23)NC(C)=O)C(=O)NCC(C(=O)N[C@@H](CCCNC(=N)N)C(=O)NC(CC(C)(C)C)C(=O)NC(CC(C)(C)C)C(=O)N[C@@H](CCC(N)=O)C(N)=O)NC(=O)C(CC(C)(C)C)NC1=O (stereo partly specified)
viability at 20 µM (MCF7 [12]): 14%
Activity (MCF7 [13]): Dose-dependent effect
pIC50 (MCF7 [13]; MCF7, 24 h): 4.92
Activity (T47D): Active
Activity (MCF-10A): Non-Toxic
Activity (MDA-MB-231): inactive
inhibition [14]: Active
inhibition [15]: Active
inhibition [16]: Active
Activity (MCF7 [2]): < 20%
Activity (MCF7 [3]): < 20%
